A short description of data set [1]: Cytotoxicity against human primary CLL cells assessed as cell death after 48 hrs by annexin V/propidium iodide-staining based flow cytometry. Format: functional. Conditions: read-out: LC50 (the source's name). The method in brief: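 Primary patient CLL cells were isolated by Histopaque density gradient, phenotyped by flow cytometry and used within 24 h. Culture was RPMI with 10% FBS, 1% glutamate and 1% pen/strep, plus IL-4 5 ng/ml added with compound, at 37 °C, 5% CO2. Cells at 1,000,000 cells/ml were treated from 1 nM upward for 48 h, in triplicate. Annexin V-FITC/PI was read by flow cytometry, and LC50 came from sigmoidal dose-response fits.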
On the technique in general: A flow cytometer gives signals particle by particle.

Data set [2] has as its system JJN-3. Kind of data set: Cytotoxicity against human JJN-3 cells assessed as cell death after 48 hrs by annexin V/propidium iodide-staining based flow cytometry. Format: functional. The following applies: JJN-3, 48 h, read-out: LC50 (the source's name). The gist of the method: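 JJN-3 cells were grown in DMEM with 20% FBS, 1% pen/strep and 1% pyruvate at 37 °C, 5% CO2. They were seeded at 1,000,000 cells/ml and exposed to compound from 1 nM upward for 48 h, in triplicate. Cell death was measured by Annexin V-FITC/propidium iodide flow cytometry, and LC50 was derived from sigmoidal dose-response curves.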

The nature of data set [3]: Cytotoxicity against human B cells assessed as cell death after 48 hrs by annexin V/propidium iodide-staining based flow cytometry. The following applies: read-out: LC50. The method in brief:
(§1)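 Normal peripheral blood B or T cells from three donors were isolated by Histopaque density gradient and phenotyped for CD19/CD3/CD38/CD49d. They were used within 24 h in RPMI with 10% FBS, 1% glutamate and 1% pen/strep at 37 °C, 5% CO2. Cells at 1,000,000 cells/ml were exposed from 1 nM upward for 48 h, in triplicate. FITC-Annexin V/PI staining was read by flow cytometry, and LC50 was taken from the dose-response curves.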

Data set [4] can be described thus: Cytotoxicity against human T cells assessed as cell death after 48 hrs by annexin V/propidium iodide-staining based flow cytometry. Conditions: read-out: LC50. The method in brief: as §1
A short description of data set [5]: Therapeutic index, ratio of LC50 for human B cells to LC50 for human primary CLL cells. Conditions: B cells versus primary CLL cells, read-out: TI. It is filed as toxicity.
Data set [6] is described as follows: Therapeutic index, ratio of LC50 for human T cells to LC50 for human primary CLL cells. It is filed as toxicity. The following applies: T cells versus primary CLL cells, read-out: TI.
In data set [7] the target is Transcription factor p65 (Homo sapiens) (UniProt Q04206). The data set can be described thus: Inhibition of NF-kappaB in human JJN-3 cells assessed as reduction in p65 DNA binding activity up to 30 nM after 4 hrs by ELISA. Format: cell-based. A general note: An ELISA detects its analyte on a solid surface through an enzyme-linked reagent.
The target in data set [8] is T1, Nuclear factor NF-kappa-B p105 subunit (Homo sapiens) (UniProt P19838).
T1 sequence (whole entry): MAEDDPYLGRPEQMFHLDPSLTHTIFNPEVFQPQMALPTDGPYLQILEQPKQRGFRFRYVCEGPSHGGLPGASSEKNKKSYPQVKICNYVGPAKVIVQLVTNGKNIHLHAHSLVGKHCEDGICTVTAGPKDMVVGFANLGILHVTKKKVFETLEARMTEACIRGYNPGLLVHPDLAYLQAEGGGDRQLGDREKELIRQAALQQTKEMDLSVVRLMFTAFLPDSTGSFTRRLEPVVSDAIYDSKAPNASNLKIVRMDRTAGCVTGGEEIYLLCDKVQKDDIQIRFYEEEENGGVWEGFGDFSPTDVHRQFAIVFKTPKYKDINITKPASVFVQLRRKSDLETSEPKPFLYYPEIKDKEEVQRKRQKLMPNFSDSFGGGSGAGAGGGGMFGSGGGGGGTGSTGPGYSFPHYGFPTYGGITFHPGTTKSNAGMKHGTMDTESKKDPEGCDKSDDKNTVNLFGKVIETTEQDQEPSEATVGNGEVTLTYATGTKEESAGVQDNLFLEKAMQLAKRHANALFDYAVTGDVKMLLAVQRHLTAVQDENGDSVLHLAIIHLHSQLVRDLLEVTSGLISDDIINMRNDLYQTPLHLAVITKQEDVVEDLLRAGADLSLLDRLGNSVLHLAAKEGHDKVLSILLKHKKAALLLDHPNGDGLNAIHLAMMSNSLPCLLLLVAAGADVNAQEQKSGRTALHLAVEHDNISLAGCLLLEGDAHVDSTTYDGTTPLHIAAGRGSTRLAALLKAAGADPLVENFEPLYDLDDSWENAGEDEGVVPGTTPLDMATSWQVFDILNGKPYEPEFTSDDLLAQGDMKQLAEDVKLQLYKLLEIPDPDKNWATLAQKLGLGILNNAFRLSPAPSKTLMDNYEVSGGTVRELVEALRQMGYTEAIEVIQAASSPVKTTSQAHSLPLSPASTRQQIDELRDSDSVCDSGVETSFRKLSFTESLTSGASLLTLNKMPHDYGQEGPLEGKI
Kind of data set: Inhibition of NF-kappaB in human JJN-3 cells assessed as reduction in p50 DNA binding activity up to 30 nM after 4 hrs by ELISA. Format: cell-based.

For data set [9], the target named is T2, Transcription factor RelB (Homo sapiens) (UniProt Q01201).
T2 sequence (whole entry): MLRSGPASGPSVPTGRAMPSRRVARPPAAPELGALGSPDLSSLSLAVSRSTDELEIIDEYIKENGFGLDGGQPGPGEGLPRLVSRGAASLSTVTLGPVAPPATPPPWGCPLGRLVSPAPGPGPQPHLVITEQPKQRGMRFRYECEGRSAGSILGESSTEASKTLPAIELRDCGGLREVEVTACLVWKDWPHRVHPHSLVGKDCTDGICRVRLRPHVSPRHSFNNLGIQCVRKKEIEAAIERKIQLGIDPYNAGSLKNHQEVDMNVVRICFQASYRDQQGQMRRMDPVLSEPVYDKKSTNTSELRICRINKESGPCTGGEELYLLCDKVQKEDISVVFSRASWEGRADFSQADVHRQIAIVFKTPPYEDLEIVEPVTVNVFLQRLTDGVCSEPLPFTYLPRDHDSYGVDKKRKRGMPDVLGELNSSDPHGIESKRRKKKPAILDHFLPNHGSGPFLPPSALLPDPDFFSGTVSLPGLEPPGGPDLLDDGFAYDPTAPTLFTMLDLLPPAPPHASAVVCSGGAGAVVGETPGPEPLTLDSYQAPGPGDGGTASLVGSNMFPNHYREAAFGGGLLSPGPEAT
The data set can be described thus: Inhibition of NF-kappaB in human JJN-3 cells assessed as reduction in RelB DNA binding activity up to 30 nM after 4 hrs by ELISA. It is filed as cell-based.

Calls of active or inactive are those of the source. The rule behind the calls is not given here.

Sequence of Transcription factor p65 (Homo sapiens) (Q04206 whole entry): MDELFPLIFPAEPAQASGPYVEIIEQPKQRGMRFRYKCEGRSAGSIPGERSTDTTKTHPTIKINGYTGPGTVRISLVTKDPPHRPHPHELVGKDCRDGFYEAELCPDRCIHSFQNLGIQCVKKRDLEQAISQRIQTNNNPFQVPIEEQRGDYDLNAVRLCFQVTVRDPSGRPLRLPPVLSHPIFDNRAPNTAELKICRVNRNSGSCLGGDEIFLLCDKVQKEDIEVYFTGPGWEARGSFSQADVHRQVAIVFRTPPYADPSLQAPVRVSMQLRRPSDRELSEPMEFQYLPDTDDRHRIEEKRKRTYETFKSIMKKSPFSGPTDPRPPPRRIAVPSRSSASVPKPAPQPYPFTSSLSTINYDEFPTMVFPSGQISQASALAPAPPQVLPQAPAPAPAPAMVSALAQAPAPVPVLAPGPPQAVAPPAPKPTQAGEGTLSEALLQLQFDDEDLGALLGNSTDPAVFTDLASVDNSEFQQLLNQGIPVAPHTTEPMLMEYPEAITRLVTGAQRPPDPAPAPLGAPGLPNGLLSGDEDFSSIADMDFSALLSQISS

For the compound `COc1cc2c(cc1OCCCC(=O)NC1CCCCC1)N=C[C@@H]1CCCN1C2=O`, the CC50 in data set [1] was found to be 7100 nM; in [2] it was 1400 nM. In addition, the values for the CC50 at 48 h in [3] and in [4] were 1700 nM and 12400 nM, respectively. Also, the results for the selectivity ratio in data set [5] and in [6] were 0.24 and 1.74, respectively.
Turning to `COC(=O)c1cc2cc(NC(=O)CCCOc3cc4c(cc3OC)C(=O)N3CCC[C@H]3C=N4)ccc2o1`, the CC50 in data set [1] was found to be 8.9 nM; in [2], 49 nM. Moreover, the CC50 at 48 h in data set [3] is 410 nM; in [4] it was 2100 nM. Further, the selectivity ratio in data set [5] turned out to be 46.1; in [6], 236.
As for `COc1cc2c(cc1OCCCC(=O)Nc1ccncc1)N=C[C@@H]1CCCN1C2=O`, the values for the CC50 in [1] and in data set [2] were 4900 nM and 6700 nM, respectively.
For `CCCCNC(=O)CCCOc1cc2c(cc1OC)C(=O)N1CCC[C@H]1C=N2`, the CC50 in data set [1] came out at 22400 nM; in [2], 51600 nM.
`COc1cc2c(cc1OCCCC(=O)Nc1cccc(C)c1)N=C[C@@H]1CCCN1C2=O`: the CC50 in [1] was found to be 13.6 nM; in [2], 20.2 nM.
For the compound `COc1cc2c(cc1OCCCC(=O)Nc1ccc(C)c(C)c1)N=C[C@@H]1CCCN1C2=O`, the values for the CC50 in [1] and in data set [2] were 8.6 nM and 23.7 nM, respectively.
As for `CCCOc1ccc(NC(=O)CCCOc2cc3c(cc2OC)C(=O)N2CCC[C@H]2C=N3)cc1`, the CC50 in [1] is 8.5 nM; in data set [2], 8.7 nM. For the same compound, the CC50 at 48 h was 390 nM in data set [3] and 1100 nM in data set [4]. In addition, the selectivity ratio was 45.9 in data set [5] and 129 in data set [6].
Turning to `COc1cc2c(cc1OCCCC(=O)Nc1ccccc1)N=C[C@@H]1CCCN1C2=O`, the CC50 was 11.6 nM in data set [1] and 26.4 nM in [2]. Also, the inhibition result in [7] and in data set [9] was “inactive” each time. In addition, the inhibition result in data set [8] was “Active”.
In the case of `CCNC(=O)CCCOc1cc2c(cc1OC)C(=O)N1CCC[C@H]1C=N2`, the figures for the CC50 in [1] and in [2] were 11700 nM and 28700 nM, respectively.
Consider `CCCNC(=O)CCCOc1cc2c(cc1OC)C(=O)N1CCC[C@H]1C=N2`, for which the CC50 came out at 25100 nM in [1] and 12700 nM in data set [2].
In the case of `COc1cc2c(cc1OCCCC(=O)Nc1ccc3c(c1)CCO3)N=C[C@@H]1CCCN1C2=O`, the CC50 in data set [1] came to 5.1 nM; in data set [2] it was 14.7 nM.
For `CNC(=O)CCCOc1cc2c(cc1OC)C(=O)N1CCC[C@H]1C=N2`, the CC50 in data set [1] is 16100 nM; in [2] it was 18500 nM.
Regarding `COc1cc2c(cc1OCCCC(=O)Nc1ccc3occc3c1)N=C[C@@H]1CCCN1C2=O`, the CC50 in data set [1] came to 9.4 nM; in [2] it was 44 nM. Moreover, the CC50 at 48 h in [3] was determined as 1400 nM; in [4], 3900 nM. The selectivity ratio stood at 149 in data set [5] and 415 in [6]. Moreover, the inhibition entry in [7] and in data set [8] was “Active” each time. For the same compound, in data set [9], the inhibition result is “inactive”.
With `COc1cc2c(cc1OCCCC(=O)Nc1ccc3c(c1)CCC3)N=C[C@@H]1CCCN1C2=O`, the CC50 came to 7.7 nM in [1] and 30 nM in data set [2].
On to `COC(=O)c1cc(NC(=O)c2cc(NC(=O)CCCOc3cc4c(cc3OC)C(=O)N3CCC[C@H]3C=N4)cn2C)cn1C`, for which the CC50 in data set [1] stood at 39 nM; in data set [2], 21 nM.
As to `COc1ccc(NC(=O)CCCOc2cc3c(cc2OC)C(=O)N2CCC[C@H]2C=N3)cc1`, the values for the CC50 in data set [1] and in [2] were 8.9 nM and 15.3 nM, respectively. Moreover, the values for the CC50 at 48 h in [3] and in data set [4] were 640 nM and 690 nM, respectively. In addition, the selectivity ratio was determined as 71.9 in data set [5] and 77.5 in data set [6]. Moreover, the inhibition result in data set [7] and in [9] was “inactive” each time. In addition, the inhibition entry in data set [8] was “Active”.
For `COc1cc2c(cc1OCCCC(=O)Nc1cccnc1)N=C[C@@H]1CCCN1C2=O`, the figures for the CC50 in data set [1] and in data set [2] were 4200 nM and 1600 nM, respectively.
In the case of `COc1cc2c(cc1OCCCC(=O)Nc1ccc(O)cc1)N=C[C@@H]1CCCN1C2=O`, the CC50 in [1] was 5500 nM; in [2], 2200 nM. Besides, the inhibition result in data set [7] and in data set [9] was “inactive” throughout. For the same compound, the inhibition entry in data set [8] was “Active”.
On to `COc1cc2c(cc1OCCCC(=O)Nc1ccc(C)cc1)N=C[C@@H]1CCCN1C2=O`, for which the CC50 in [1] amounted to 12.3 nM; in data set [2] it was 17.5 nM.

(Values after ChEMBL document CHEMBL4411330, “Effects of Systematic Shortening of Noncovalent C8 Side Chain on the Cytotoxicity and NF-κB Inhibitory Capacity of Pyrrolobenzodiazepines (PBDs)” (J Med Chem, 2019).)
